Test system: U2OS
Assay: Multiplex assay against U2OS
Format: toxicity, cell-based
Settings: human
In short: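 With compound added, live cells were imaged on a CQ1 microscope at 37°C and 5% CO2; staining with Hoechst33342, BioTracker Green Microtubule Cytoskeleton Dye, MitoTracker Red and Annexin V Alexa Fluor 680 had been done at seeding. The CellPathfinder machine-learning gating scheme split cells into Hoechst high-intensity objects or normal cells, normal cells into healthy, pyknosed or fragmented nuclei, and pyknosed cells into mitotic or apoptotic. The tubulin, mitochondrial-mass and membrane-permeability phenotypes are per cents of healthy-nucleus cells.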

[1] = 12 h, 1 µM, compound concentration 1 uM, replicate 1
[2] = 12 h, 1 µM, compound concentration 1 uM, replicate 2
[3] = 12 h, 10 µM, compound concentration 10 uM, replicate 1
[4] = 12 h, 10 µM, compound concentration 10 uM, replicate 2
[5] = 24 h, 1 µM, compound concentration 1 uM, replicate 1
[6] = 24 h, 1 µM, compound concentration 1 uM, replicate 2
[7] = 24 h, 10 µM, compound concentration 10 uM, replicate 1
[8] = 24 h, 10 µM, compound concentration 10 uM, replicate 2
[9] = 48 h, 1 µM, compound concentration 1 uM, replicate 1
[10] = 48 h, 1 µM, compound concentration 1 uM, replicate 2
[11] = 48 h, 10 µM, compound concentration 10 uM, replicate 1
[12] = 48 h, 10 µM, compound concentration 10 uM, replicate 2

In the case of O=C1NCN(c2ccccc2)C12CCN(CCCOc1ccc(F)cc1)CC2 [SPIRAMIDE], the “Population Apoptotic (%)” value [1] is reported as 22%, the “Population Fragmented Nuclei (%)” value [1] is reported as 16% and the “Population Healthy Nuclei (%)” value [1] is reported as 77%. For the same compound, the “Population Hoechst High Intensity Objects (%)” value [1] was 6%, the “Population Membrane Permeable-Phenotype (%)” value [1] was 1% and the “Population Mitochondria Different-Phenotype (%)” value [1] was 9%. The “Population Mitotic Cells (%)” value [1] was 77%, the “Population Normal (%)” value [1] was 93% and the “Population Pyknosed Nuclei (%)” value [1] was 6%. For the same compound, the “Population Tubulin-Different-Phenotype (%)” value [1] was 10%, the “Total Cell Count” value [1] was 210 and the “Population Apoptotic (%)” value [2] was 0%. For the same compound, the “Population Fragmented Nuclei (%)” value [2] was 10%, the “Population Healthy Nuclei (%)” value [2] was 88% and the “Population Hoechst High Intensity Objects (%)” value [2] was 7%. The “Population Membrane Permeable-Phenotype (%)” value [2] was 0%, the “Population Mitochondria Different-Phenotype (%)” value [2] was 10% and the “Population Mitotic Cells (%)” value [2] was 100%. For the same compound, the “Population Normal (%)” value [2] was 92%, the “Population Pyknosed Nuclei (%)” value [2] was 1% and the “Population Tubulin-Different-Phenotype (%)” value [2] was 6%. For the same compound, the “Total Cell Count” value [2] was 74, the “Population Apoptotic (%)” value [3] was 36% and the “Population Fragmented Nuclei (%)” value [3] was 16%. For the same compound, the “Population Healthy Nuclei (%)” value [3] was 51%, the “Population Hoechst High Intensity Objects (%)” value [3] was 10% and the “Population Membrane Permeable-Phenotype (%)” value [3] was 4%. The “Population Mitochondria Different-Phenotype (%)” value [3] was 74%, the “Population Mitotic Cells (%)” value [3] was 63% and the “Population Normal (%)” value [3] was 90%. For the same compound, the “Population Pyknosed Nuclei (%)” value [3] was 31%, the “Population Tubulin-Different-Phenotype (%)” value [3] was 50% and the “Total Cell Count” value [3] was 145. The “Population Apoptotic (%)” value [4] was 50%, the “Population Fragmented Nuclei (%)” value [4] was 3% and the “Population Healthy Nuclei (%)” value [4] was 88%. The “Population Hoechst High Intensity Objects (%)” value [4] was 8%, the “Population Membrane Permeable-Phenotype (%)” value [4] was 2% and the “Population Mitochondria Different-Phenotype (%)” value [4] was 27%. For the same compound, the “Population Mitotic Cells (%)” value [4] was 50%, the “Population Normal (%)” value [4] was 91% and the “Population Pyknosed Nuclei (%)” value [4] was 7%. For the same compound, the “Population Tubulin-Different-Phenotype (%)” value [4] was 12%, the “Total Cell Count” value [4] was 91 and the “Population Apoptotic (%)” value [5] was 27%. The “Population Fragmented Nuclei (%)” value [5] was 8%, the “Population Healthy Nuclei (%)” value [5] was 80% and the “Population Hoechst High Intensity Objects (%)” value [5] was 7%. For the same compound, the “Population Membrane Permeable-Phenotype (%)” value [5] was 0%, the “Population Mitochondria Different-Phenotype (%)” value [5] was 5% and the “Population Mitotic Cells (%)” value [5] was 72%. For the same compound, the “Population Normal (%)” value [5] was 92%, the “Population Pyknosed Nuclei (%)” value [5] was 11% and the “Total Cell Count” value [5] was 229. For the same compound, the “Population Apoptotic (%)” value [6] was 0%, the “Population Fragmented Nuclei (%)” value [6] was 7% and the “Population Healthy Nuclei (%)” value [6] was 89%. The “Population Hoechst High Intensity Objects (%)” value [6] was 6%, the “Population Membrane Permeable-Phenotype (%)” value [6] was 2% and the “Population Mitochondria Different-Phenotype (%)” value [6] was 7%. For the same compound, the “Population Mitotic Cells (%)” value [6] was 100%, the “Population Normal (%)” value [6] was 93% and the “Population Pyknosed Nuclei (%)” value [6] was 3%. The “Population Tubulin-Different-Phenotype (%)” value [6] was 7%, the “Total Cell Count” value [6] was 76 and the “Population Apoptotic (%)” value [7] was 41%. The “Population Fragmented Nuclei (%)” value [7] was 18%, the “Population Healthy Nuclei (%)” value [7] was 32% and the “Population Hoechst High Intensity Objects (%)” value [7] was 8%. The “Population Membrane Permeable-Phenotype (%)” value [7] was 10%, the “Population Mitochondria Different-Phenotype (%)” value [7] was 71% and the “Population Mitotic Cells (%)” value [7] was 58%. The “Population Normal (%)” value [7] was 91%, the “Population Pyknosed Nuclei (%)” value [7] was 48% and the “Population Tubulin-Different-Phenotype (%)” value [7] was 31%. The “Total Cell Count” value [7] was 173, the “Population Apoptotic (%)” value [8] was 27% and the “Population Fragmented Nuclei (%)” value [8] was 3%. The “Population Healthy Nuclei (%)” value [8] was 78%, the “Population Hoechst High Intensity Objects (%)” value [8] was 6% and the “Population Membrane Permeable-Phenotype (%)” value [8] was 2%. For the same compound, the “Population Mitochondria Different-Phenotype (%)” value [8] was 21%, the “Population Mitotic Cells (%)” value [8] was 72% and the “Population Normal (%)” value [8] was 93%. For the same compound, the “Population Pyknosed Nuclei (%)” value [8] was 18%, the “Population Tubulin-Different-Phenotype (%)” value [8] was 10% and the “Total Cell Count” value [8] was 118. The “Population Apoptotic (%)” value [9] was 25%, the “Population Fragmented Nuclei (%)” value [9] was 9% and the “Population Healthy Nuclei (%)” value [9] was 85%. The “Population Hoechst High Intensity Objects (%)” value [9] was 4%, the “Population Membrane Permeable-Phenotype (%)” value [9] was 1% and the “Population Mitochondria Different-Phenotype (%)” value [9] was 12%. The “Population Mitotic Cells (%)” value [9] was 75%, the “Population Normal (%)” value [9] was 95% and the “Population Pyknosed Nuclei (%)” value [9] was 4%. The “Population Tubulin-Different-Phenotype (%)” value [9] was 8%, the “Total Cell Count” value [9] was 288 and the “Population Apoptotic (%)” value [10] was 16%. For the same compound, the “Population Fragmented Nuclei (%)” value [10] was 8%, the “Population Healthy Nuclei (%)” value [10] was 84% and the “Population Hoechst High Intensity Objects (%)” value [10] was 1%. The “Population Membrane Permeable-Phenotype (%)” value [10] was 0%, the “Population Mitochondria Different-Phenotype (%)” value [10] was 10% and the “Population Mitotic Cells (%)” value [10] was 83%. For the same compound, the “Population Normal (%)” value [10] was 98%, the “Population Pyknosed Nuclei (%)” value [10] was 6% and the “Population Tubulin-Different-Phenotype (%)” value [10] was 9%. The “Total Cell Count” value [10] was 106, the “Population Apoptotic (%)” value [11] was 67% and the “Population Fragmented Nuclei (%)” value [11] was 32%. The “Population Healthy Nuclei (%)” value [11] was 21%, the “Population Hoechst High Intensity Objects (%)” value [11] was 12% and the “Population Membrane Permeable-Phenotype (%)” value [11] was 12%. The “Population Mitochondria Different-Phenotype (%)” value [11] was 58%, the “Population Mitotic Cells (%)” value [11] was 32% and the “Population Normal (%)” value [11] was 87%. For the same compound, the “Population Pyknosed Nuclei (%)” value [11] was 45%, the “Population Tubulin-Different-Phenotype (%)” value [11] was 28% and the “Total Cell Count” value [11] was 265. For the same compound, the “Population Apoptotic (%)” value [12] was 16%, the “Population Fragmented Nuclei (%)” value [12] was 13% and the “Population Healthy Nuclei (%)” value [12] was 78%. The “Population Hoechst High Intensity Objects (%)” value [12] was 9%, the “Population Membrane Permeable-Phenotype (%)” value [12] was 11% and the “Population Mitochondria Different-Phenotype (%)” value [12] was 16%. For the same compound, the “Population Mitotic Cells (%)” value [12] was 83%, the “Population Normal (%)” value [12] was 90% and the “Population Pyknosed Nuclei (%)” value [12] was 7%. The “Population Tubulin-Different-Phenotype (%)” value [12] was 18% and the “Total Cell Count” value [12] was 182.

Reference: ChEMBL document CHEMBL4689842, “EUbOPEN Chemogenomics Library wave 1” (2021)
